# Source: ChEMBL document CHEMBL1124794, “Synthesis, chemistry, and antineoplastic activity of alpha-halopyridinium salts: potential pyridone prodrugs of acylated vinylogous carbinolamine tumor inhibitors” (J Med Chem, 1990)
# Where “and” joins values, the source holds several entries; their conditions need not be identical. Identical values can stand only once.
# How the values were obtained:
# [1] = In vivo activity against murine M5076 tumor system at the dose of 100 mg/kg, activity expressed as %T/C.; type: functional, Mus musculus
# Method in brief: (§1)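 M5076: ascitic fluid with ca. 10^6 cells inoculated ip into CD2F1 mice. Dosing started 24 h after inoculation and was then given every 4 days for four doses in total, from solutions or suspensions made fresh each day. Toxicity day survivors were scored on day 5. Body weight difference is day 14 minus day 1. %T/C is based on median survival time versus controls.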
# [2] = Half life at the pH 10.0; type: ADME; settings: buffer
# Method in brief: (§2)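 Bis-carbamate in acetonitrile–water (1:1; buffer added to a 0.5 mg/mL acetonitrile solution), 0.05 M buffer, ionic strength 0.136 (KCl), 25 ± 0.1 °C. Buffers: phosphate pH 2.0; citrate pH 3.0–3.5; succinate pH 4.0; acetate pH 5.0; phosphate pH 6.0–8.0; borate pH 9.0; carbonate pH 10.0. HPLC bis-carbamate peak-area loss, ln(area0/areat) vs time slope = kobs. Duplicates averaged.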
# L1210 [3] = experiment: In vivo activity against murine L1210 tumor system at the dose of 36 mg/kg, activity expressed as TDS; 6/6; type: functional, Mus musculus
# Method in brief: as §1, with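 “L1210 lymphocytic leukemia:” for “M5076:”, “injected” for “inoculated”, “repeated daily” for “then given every 4 days”, “five” for “four”, “5” for “14”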
# L1210 [4] = experiment: In vivo activity against murine L1210 tumor system at the dose of 36 mg/kg, activity expressed as body weight difference; T-C; type: functional, Mus musculus
# Method in brief: as §1, with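 “L1210 lymphocytic leukemia:” for “M5076:”, “injected” for “inoculated”, “repeated daily” for “then given every 4 days”, “five” for “four”, “5” for “14”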
# [5] = Half life at the pH 5.0; type: ADME; settings: buffer; method in brief: as §2
# [6] = Half life at the pH 3.0; type: ADME; settings: buffer; method in brief: as §2
# L1210 [7] = experiment: In vivo activity against murine L1210 tumor system at the dose of 100 mg/kg, activity expressed as body weight difference; T-C; type: functional, Mus musculus
# Method in brief: as §1, with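 “L1210 lymphocytic leukemia:” for “M5076:”, “injected” for “inoculated”, “repeated daily” for “then given every 4 days”, “five” for “four”, “5” for “14”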
# L1210 [8] = experiment: In vivo activity against murine L1210 tumor system at the dose of 166.7 mg/kg, activity expressed as KE; type: functional, Mus musculus
# Method in brief: as §1, with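 “L1210 lymphocytic leukemia:” for “M5076:”, “injected” for “inoculated”, “repeated daily” for “then given every 4 days”, “five” for “four”, “5” for “14”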
# [9] = Half life at the pH 9.0; type: ADME; settings: buffer
# Method in brief: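 Bis-carbamate hydrolysis in acetonitrile–water (1:1) with 0.05 M borate buffer (boric acid–NaOH), pH 9.0, ionic strength 0.136 adjusted with KCl, 25 °C, thermostated. Loss of the bis-carbamate peak area was tracked by HPLC. k_obs is the slope of ln(area0/areat) vs time. Values are averages of two determinations.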
# [10] = Effect of pH on carbamate hydrolysis in 0.05 M buffer concentration at the pH 6.0, 25 degree C.; type: ADME; method in brief: as §2
# L1210 [11] = experiment: In vivo activity against murine L1210 tumor system at the dose of 60 mg/kg, activity expressed as TDS; 6/6; type: functional, Mus musculus
# Method in brief: as §1, with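 “L1210 lymphocytic leukemia:” for “M5076:”, “injected” for “inoculated”, “repeated daily” for “then given every 4 days”, “five” for “four”, “5” for “14”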
# [12] = In vivo activity against murine M5076 tumor system at the dose of 21.6 mg/kg, activity expressed as KE; type: functional, Mus musculus; method in brief: as §1
# [13] = Effect of Ionic strength on carbamate hydrolysis in acetonitrile-water at 0.05 M buffer concentration, pH 7.4,25 degree C; type: ADME
# Method in brief: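 Bis-carbamate in acetonitrile–0.05 M phosphate buffer (1:1), pH 7.4, 25 °C, at varied ionic strength. Loss of bis-carbamate HPLC peak area tracked over time. Pseudo-first-order kobs taken from the ln(area0/areat) vs time slope.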
# P388 [14] = experiment: In vivo activity against P388 Lymphocytic Leukemia in CD2F1 mice at the dose of 100 mg/kg, activity expressed as body weight difference; T-C; type: functional, Mus musculus
# Method in brief: (§3)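 CD2F1 mice were inoculated with ascitic fluid holding ca. 10^6 P388 cells. Drug was given daily from 24 h after inoculation, from solutions or suspensions made fresh each day, some as a saline suspension. TDS is survivors/initial animals on day 5. BWD is body weight on day 5 minus day 1. %T/C compares median survival of treated and control mice.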
# [15] = In vivo activity against murine M5076 tumor system at the dose of 36 mg/kg, activity expressed as %T/C.; type: functional, Mus musculus; method in brief: as §1
# [16] = Effect of phosphate buffer on carbamate hydrolysis in acetonitrile-water at the concentration of 0.01 M on pH 3.0, 25 degree C.; type: ADME; settings: in the assay text read “citrate buffer” for “phosphate buffer”
# Method in brief: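 Bis-carbamate in acetonitrile–water (1:1), 25 ± 0.1 °C. Citrate buffer at pH 3.0 or phosphate buffer at pH 7.4, at 0.01, 0.025 or 0.05 M, ionic strength 0.136 (KCl). Kinetics followed by HPLC as the decrease in bis-carbamate peak area. The regression slope of ln(area0/areat) vs time gave pseudo-first-order kobs. Duplicates averaged.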
# L1210 [17] = experiment: In vivo activity against murine L1210 tumor system at the dose of mg/kg, activity expressed as %T/C.; type: functional, Mus musculus
# Method in brief: as §1, with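 “L1210 lymphocytic leukemia:” for “M5076:”, “injected” for “inoculated”, “repeated daily” for “then given every 4 days”, “five” for “four”, “5” for “14”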
# [18] = Half life at the ionic strength; type: ADME
# [19] = In vivo activity against murine M5076 tumor system at the dose of 21.6 mg/kg, activity expressed as TDS; 10/10; type: functional, Mus musculus; method in brief: as §1
# L1210 [20] = experiment: In vivo activity against murine L1210 tumor system at the dose of 100 mg/kg, activity expressed as TDS; 6/6; type: functional, Mus musculus
# Method in brief: as §1, with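 “L1210 lymphocytic leukemia:” for “M5076:”, “injected” for “inoculated”, “repeated daily” for “then given every 4 days”, “five” for “four”, “5” for “14”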
# [21] = In vivo activity against murine M5076 tumor system at the dose of 21.6 mg/kg, activity expressed as %T/C.; type: functional, Mus musculus; method in brief: as §1
# MX1 = experiment: In vivo activity against murine MX-1 tumor system at the dose of 37.5 mg/kg, activity expressed as TDS; 4/6; type: functional, Mus musculus
# [22] = Effect of Ionic strength (0.25 M NaCl)on the hydrolysis of pyridinium Moity in 0.02 M buffer concentration, pH 7.4,25 degree C; type: ADME
# Method in brief: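 Pyridinium salt in 0.02 M phosphate buffer, pH 7.4, 25 °C, with NaCl varied 0.10–1.0 M. Loss of the pyridinium chromophore's UV absorbance maximum (conversion to pyridone) followed over time. Pseudo-first-order kobs and half-life derived from that decay.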
# P388 [23] = experiment: In vivo activity against P388 Lymphocytic Leukemia in CD2F1 mice at the dose of 100 mg/kg, activity expressed as TDS; 1/6; type: functional, Mus musculus; method in brief: as §3
# [24] = Effect of phosphate buffer on the hydrolysis of alpha Fluoropyridinium Moity at the concentration of 0.10M, pH 8.0, 25 degree C.; type: ADME
# Method in brief: (§4)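 α-Fluoropyridinium hydrolysis to pyridone in phosphate buffer at 0.02, 0.05 or 0.10 M, pH 6.5 or 8.0, ionic strength […] °C. Pyridinium UV absorbance maximum followed with time to give pseudo-first-order kobs and half-life.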
# [25] = In vivo activity against murine M5076 tumor system at the dose of 50 mg/kg, activity expressed as body weight difference; type: functional, Mus musculus
# L1210 [26] = experiment: In vivo activity against murine L1210 tumor system at the dose of 25 mg/kg, activity expressed as TDS; 6/6; type: functional, Mus musculus
# Method in brief: as §1, with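 “L1210 lymphocytic leukemia:” for “M5076:”, “injected” for “inoculated”, “repeated daily” for “then given every 4 days”, “five” for “four”, “5” for “14”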
# [27] = Effect of phosphate buffer on the hydrolysis of alpha Fluoropyridinium Moity at the concentration of 0.05M, pH 8.0,25degree C; type: ADME; method in brief: as §4
# [28] = Effect of phosphate buffer concentration on the hydrolysis of alpha Fluoropyridinium Moity at the concentration of 0.02M, pH 6.5, 25 degree C.; type: ADME; method in brief: as §4
# L1210 [29] = experiment: In vivo activity against murine L1210 tumor system at the dose of 50 mg/kg, activity expressed as KE; type: functional, Mus musculus
# Method in brief: as §1, with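 “L1210 lymphocytic leukemia:” for “M5076:”, “injected” for “inoculated”, “repeated daily” for “then given every 4 days”, “five” for “four”, “5” for “14”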
smiles,measurement,setting,value
CC(C)NC(=O)OCc1c(COC(=O)NC(C)C)c(-c2ccn(C)c(=O)c2)n2c1CCC2,T/C,[1],122%
same,half-life,[2],52.3 min
same,TDS,L1210 [3],6
same,BWD,L1210 [4],-0.3 g
same,half-life,[5],50 min
same,half-life,[6],22.8 min
same,BWD,L1210 [7],-4.2 g
same,KE,L1210 [8],-2.29
same,half-life,[9],54 min
same,K obs,[10],0.0135 min⁻¹
same,TDS,L1210 [11],6
same,KE,[12],-1.93
same,K obs,[13],0.013 min⁻¹ and 0.0124 min⁻¹ and 0.008 min⁻¹
same,BWD,P388 [14],-1.8 g
same,T/C,[15],117%
same,K obs,[16],0.0349 min⁻¹
same,T/C,L1210 [17],135%
same,T1/2,[18],55.89 min and 86.65 min
same,half-life,[18],53.5 min
same,TDS,[19],10
same,TDS,L1210 [20],6
same,T/C,[21],107%
CC(C)NC(=O)OCc1c(COC(=O)NC(C)C)c(-c2cc[n+](C)c(F)c2)n2c1CCC2.[I-],TDS,MX1,4
same,K obs,[22],0.02 min⁻¹
same,TDS,P388 [23],1
same,K obs,[24],0.036 min⁻¹
same,BWD,[25],1.4 g
same,TDS,L1210 [26],6
same,K obs,[27],0.02 min⁻¹
same,K obs,[28],0.0052 min⁻¹
same,KE,L1210 [29],-1.94
